According to ChEMBL document CHEMBL1123950, “N-(Retinoyl)amino acids. Synthesis and chemopreventive activity in vitro” (1988):

Columns and labels:
[1] = test system: Cricetinae gen. sp.; test: Reversal of keratinization in vitamin A deficient hamster trachea culture; assay type: functional, Cricetulus griseus; conditions: read-out: ED50 (the source's name)
Summary of the method: (§1)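 Tracheas from 29-31-day-old hamsters kept on a vitamin A free diet, cultured in serum-free CMRL 1066 (insulin 1.0 μg/mL, hydrocortisone hemisuccinate 0.1 μg/mL, glutamine 2 mM, Garamycin 50 μg/mL), 50% O2/45% N2/5% CO2, rocked at 36 °C. Retinoid-free for 3 days, then retinoid in DMSO (0.1% final) for 7 days. Fixed in formalin; squamous metaplasia graded mild 2-10%, marked 10-40%, severe >40%.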

[2] = test system: Cricetinae gen. sp.; test: Cultures with marked degree of squamous metaplasia at a concentration of 10e-10; assay type: functional, Cricetulus griseus
Summary of the method: (§2)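 Tracheas from 29-31-day-old hamsters fed a vitamin A free diet; cultured in serum-free CMRL 1066 (insulin 1.0 μg/mL, hydrocortisone hemisuccinate 0.1 μg/mL, glutamine 2 mM, Garamycin 50 μg/mL), 50% O2/45% N2/5% CO2, rocked, 36 °C. Retinoid-free 3 days, then retinoid in DMSO (final 0.1%) for 7 days; medium and gas changed three times. Formalin-fixed day 10; squamous metaplasia graded: mild 2-10%, marked 10-40%, severe >40%.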

[3] = test system: Cricetinae gen. sp.; test: Cultures with marked degree of squamous metaplasia at a concentration of 10e-11; assay type: functional, Cricetulus griseus; summary of the method: as §2
[4] = test system: Cricetinae gen. sp.; test: Cultures with marked degree of squamous metaplasia at a concentration of 10e-8 M; assay type: functional, Cricetulus griseus; summary of the method: as §2
[5] = test system: Cricetinae gen. sp.; test: Cultures with marked degree of squamous metaplasia at a concentration of 10e-9; assay type: functional, Cricetulus griseus; summary of the method: as §2
[6] = test system: Cricetinae gen. sp.; test: Cultures with mild degree of squamous metaplasia at a concentration of 10e-10; assay type: functional, Cricetulus griseus; summary of the method: as §2
[7] = test system: Cricetinae gen. sp.; test: Cultures with mild degree of squamous metaplasia at a concentration of 10e-11; assay type: functional, Cricetulus griseus; summary of the method: as §2
[8] = test system: HEp-2; test: Viability of human epidermoid carcinoma cells (H.Ep-2) at a concentration 10 ug/mL; assay type: functional
Summary of the method: (§3)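 Human epidermoid carcinoma H.Ep.-2 cells, clone-colony viability assay with retinoid at 1-40 μg/mL; incubated 37 °C for 12 days, stained, colonies counted. % of control = 100 × treated colonies/control colonies.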

[9] = test system: HEp-2; test: Viability of human epidermoid carcinoma cells (H.Ep-2) at a concentration 1 ug/mL; assay type: functional; summary of the method: as §3
[10] = test system: HEp-2; test: Viability of human epidermoid carcinoma cells (H.Ep-2) at a concentration 20 ug/mL; assay type: functional; summary of the method: as §3
[11] = test system: HEp-2; test: Viability of human epidermoid carcinoma cells (H.Ep-2) at a concentration 40 ug/mL; assay type: functional; summary of the method: as §3
[12] = test system: Cricetinae gen. sp.; test: Cultures with severe degree of squamous metaplasia at a concentration of 10e-9; assay type: functional, Cricetulus griseus; summary of the method: as §1
[13] = test system: Cricetinae gen. sp.; test: Cultures with mild degree of squamous metaplasia at a concentration of 10e-8 M; assay type: functional, Cricetulus griseus; summary of the method: as §2
[14] = test system: Cricetinae gen. sp.; test: Cultures with mild degree of squamous metaplasia at a concentration of 10e-9; assay type: functional, Cricetulus griseus; summary of the method: as §2
[15] = test system: Cricetinae gen. sp.; test: Cultures with minimal degree of squamous metaplasia at a concentration of 10e-10; assay type: functional, Cricetulus griseus; summary of the method: as §2
[16] = test system: Cricetinae gen. sp.; test: Cultures with minimal degree of squamous metaplasia at a concentration of 10e-11; assay type: functional, Cricetulus griseus; summary of the method: as §2
[17] = test system: Cricetinae gen. sp.; test: Cultures with minimal degree of squamous metaplasia at a concentration of 10e-8 M; assay type: functional, Cricetulus griseus; summary of the method: as §2
[18] = test system: Cricetinae gen. sp.; test: Cultures with minimal degree of squamous metaplasia at a concentration of 10e-9; assay type: functional, Cricetulus griseus; summary of the method: as §2
[19] = test system: Cricetinae gen. sp.; test: Cultures with no evidence of squamous metaplasia at a concentration of 10e-10; assay type: functional, Cricetulus griseus; summary of the method: as §2
[20] = test system: Cricetinae gen. sp.; test: Cultures with no evidence of squamous metaplasia at a concentration of 10e-11; assay type: functional, Cricetulus griseus; summary of the method: as §2
[21] = test system: Cricetinae gen. sp.; test: Cultures with no evidence of squamous metaplasia at a concentration of 10e-8 M; assay type: functional, Cricetulus griseus; summary of the method: as §2
[22] = test system: Cricetinae gen. sp.; test: Cultures with no evidence of squamous metaplasia at a concentration of 10e-9; assay type: functional, Cricetulus griseus; summary of the method: as §2
[23] = test system: Cricetinae gen. sp.; test: Cultures with severe degree of squamous metaplasia at a concentration of 10e-11; assay type: functional, Cricetulus griseus; summary of the method: as §1
[24] = test system: Cricetinae gen. sp.; test: Cultures with severe degree of squamous metaplasia at a concentration of 10e-8 M; assay type: functional, Cricetulus griseus; summary of the method: as §1
[25] = test system: Cricetinae gen. sp.; test: Reversal of keratinization in vitamin A deficient hamster trachea culture at a concentration of 10e-8 M; assay type: functional, Cricetulus griseus; conditions: read-out: ED50 (the source's name); summary of the method: as §1
[26] = test system: L1210; test: Inhibition of proliferation of L1210 cells in culture at a concentration 10 ug/mL; assay type: functional, Mus musculus; parameters: scale not given: the % may be the effect or the level left
Summary of the method: (§4)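 L1210 suspension of about 10⁵ cells treated with retinoid at 1-40 μg/mL, 37 °C for 48 h; cells counted at 0 and 48 h, three cultures averaged per concentration. % of control = 100 × (treated 48 h − 0 h count)/(control 48 h − 0 h count).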

[27] = test system: L1210; test: Inhibition of proliferation of L1210 cells in culture at a concentration 1 ug/mL; assay type: functional, Mus musculus; parameters: scale not given: the % may be the effect or the level left; summary of the method: as §4
[28] = test system: L1210; test: Inhibition of proliferation of L1210 cells in culture at a concentration 20 ug/mL; assay type: functional, Mus musculus; parameters: scale not given: the % may be the effect or the level left; summary of the method: as §4
[29] = test system: Cricetinae gen. sp.; test: Cultures with severe degree of squamous metaplasia at a concentration of 10e-10; assay type: functional, Cricetulus griseus; summary of the method: as §2
[30] = test system: Cricetinae gen. sp.; test: Cultures with marked degree of squamous metaplasia at a conc of 10e-10 M; assay type: functional, Cricetulus griseus; summary of the method: as §2
[31] = test system: Cricetinae gen. sp.; test: Cultures with marked degree of squamous metaplasia at a conc of 10e-8 M; assay type: functional, Cricetulus griseus; summary of the method: as §2
[32] = test system: Cricetinae gen. sp.; test: Cultures with marked degree of squamous metaplasia at a conc of 10e-9 M; assay type: functional, Cricetulus griseus; summary of the method: as §2
[33] = test system: Cricetinae gen. sp.; test: Cultures with mild degree of squamous metaplasia at a conc of 10e-10 M; assay type: functional, Cricetulus griseus; summary of the method: as §2
[34] = test system: Cricetinae gen. sp.; test: Cultures with mild degree of squamous metaplasia at a conc of 10e-8 M; assay type: functional, Cricetulus griseus; summary of the method: as §2
[35] = test system: Cricetinae gen. sp.; test: Cultures with minimal degree of squamous metaplasia at a conc of 10e-10 M; assay type: functional, Cricetulus griseus; summary of the method: as §2
[36] = test system: Cricetinae gen. sp.; test: Cultures with minimal degree of squamous metaplasia at a conc of 10e-8 M; assay type: functional, Cricetulus griseus; summary of the method: as §2
[37] = test system: Cricetinae gen. sp.; test: Cultures with minimal degree of squamous metaplasia at a conc of 10e-9 M; assay type: functional, Cricetulus griseus; summary of the method: as §2
[38] = test system: Cricetinae gen. sp.; test: Cultures with no evidence of squamous metaplasia at a conc of 10e-10 M; assay type: functional, Cricetulus griseus; summary of the method: as §2
[39] = test system: Cricetinae gen. sp.; test: Cultures with no evidence of squamous metaplasia at a conc of 10e-8 M; assay type: functional, Cricetulus griseus; summary of the method: as §2
[40] = test system: Cricetinae gen. sp.; test: Cultures with no evidence of squamous metaplasia at a conc of 10e-9 M; assay type: functional, Cricetulus griseus; summary of the method: as §2
[41] = test system: Cricetinae gen. sp.; test: Cultures with severe degree of squamous metaplasia at a conc of 10e-10 M; assay type: functional, Cricetulus griseus; summary of the method: as §2
[42] = test system: Cricetinae gen. sp.; test: Cultures with severe degree of squamous metaplasia at a conc of 10e-8 M; assay type: functional, Cricetulus griseus; summary of the method: as §2
[43] = test system: Cricetinae gen. sp.; test: Cultures with severe degree of squamous metaplasia at a conc of 10e-9 M; assay type: functional, Cricetulus griseus; summary of the method: as §2
[44] = test system: Cricetinae gen. sp.; test: Reversal of keratinization in vitamin A deficient hamster trachea culture at a conc of 10e-8 M; assay type: functional, Cricetulus griseus; conditions: read-out: ED50 (the source's name); summary of the method: as §1
[45] = test system: Cricetinae gen. sp.; test: Cultures with mild degree of squamous metaplasia at a conc of 10e-9 M; assay type: functional, Cricetulus griseus; summary of the method: as §2
[46] = test system: HEp-2; test: Viability of human epidermoid carcinoma cells (H.Ep-2) at a conc 10 ug/mL; assay type: functional; summary of the method: as §3
[47] = test system: HEp-2; test: Viability of human epidermoid carcinoma cells (H.Ep-2) at a conc 1 ug/mL; assay type: functional; summary of the method: as §3
[48] = test system: HEp-2; test: Viability of human epidermoid carcinoma cells (H.Ep-2) at a conc 40 ug/mL; assay type: functional; summary of the method: as §3
[49] = test system: HEp-2; test: Viability of human epidermoid carcinoma cells (H.Ep-2) at a conc 20 ug/mL; assay type: functional; summary of the method: as §3
[50] = test system: L1210; test: Inhibition of proliferation of L1210 cells in culture at a conc 10 ug/mL; assay type: functional, Mus musculus; parameters: scale not given: the % may be the effect or the level left; summary of the method: as §4
[51] = test system: L1210; test: Inhibition of proliferation of L1210 cells in culture at a conc 1 ug/mL; assay type: functional, Mus musculus; parameters: scale not given: the % may be the effect or the level left; summary of the method: as §4
[52] = test system: L1210; test: Inhibition of proliferation of L1210 cells in culture at a conc 20 ug/mL; assay type: functional, Mus musculus; parameters: scale not given: the % may be the effect or the level left; summary of the method: as §4

CC1=C(/C=C/C(C)=C/C=C/C(C)=C\C(=O)O)C(C)(C)CCC1 [ISOTRETINOIN]
EC50 [1]: 0.03 nM

CC1=C(/C=C/C(C)=C/C=C/C(C)=C/C(=O)NC(CC(C)C)C(=O)O)C(C)(C)CCC1 (stereo unspecified)
Culture [2]: 32%
Culture [3]: 58%
Culture [4]: 0%
Culture [5]: 9%
Culture [6]: 16%
Culture [7]: 14%
Control [8]: 29%
Control [9]: 73%
Control [10]: 14%
Control [11]: 25%
Culture [12]: 0%
Culture [13]: 4%
Culture [14]: 4%
Culture [15]: 0%
Culture [16]: 0%
Culture [17]: 0%
Culture [18]: 0%
Culture [19]: 48%
Culture [20]: 14%
Culture [21]: 96%
Culture [22]: 87%
Culture [23]: 14%
Culture [24]: 0%
EC50 [25]: 0.1 nM
Control [26]: 62%
Control [27]: 95%
Control [28]: 20%
Culture [29]: 4%

CC1=C(/C=C/C(C)=C/C=C/C(C)=C/C(=O)NCCO)C(C)(C)CCC1
EC50 [1]: 0.1 nM

CC1=C(/C=C/C(C)=C/C=C/C(C)=C/C(=O)NC(CCC(=O)O)C(=O)O)C(C)(C)CCC1 (stereo unspecified)
Culture [30]: 43%
Culture [31]: 50%
Culture [32]: 25%
Culture [33]: 29%
Culture [34]: 12%
Culture [35]: 14%
Culture [36]: 0%
Culture [37]: 0%
Culture [38]: 14%
Culture [39]: 38%
Culture [40]: 25%
Culture [41]: 0%
Culture [42]: 0%
Culture [43]: 0%
EC50 [44]: > 10 nM
Culture [45]: 50%

CCNC(=O)\C=C(C)/C=C/C=C(C)/C=C/C1=C(C)CCCC1(C)C
Control [46]: 13%
Control [47]: 59%
Control [48]: 15%
Control [49]: 10%
EC50 [1]: 0.3 nM
Control [50]: 77%
Control [51]: 84%
Control [52]: 54%

CC1=C(/C=C/C(C)=C/C=C/C(C)=C\C(=O)Nc2ccc(O)cc2)C(C)(C)CCC1
EC50 [1]: > 1 nM

CC1=C(/C=C/C(C)=C/C=C/C(C)=C/C(=O)Nc2ccc(O)cc2)C(C)(C)CCC1 [FENRETINIDE]
EC50 [1]: 0.3 nM
